Assay results: ChEMBL document CHEMBL4020720, “Oxadiazole-substituted naphtho[2,3-b]thiophene-4,9-diones as potent inhibitors of keratinocyte hyperproliferation. Structure-activity relationships of the tricyclic quinone skeleton and the oxadiazole substituent” (Eur J Med Chem, 2017)

Experiments:
[1] = test system: HaCaT; assay: Antihyperproliferative activity against human HaCaT cells after 48 hrs by MTT assay; assay type: functional, cell-based
Procedure, shortened: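 HaCaT keratinocytes (mycoplasma-negative) exposed to compounds for 48 h, then MTT added (5 mg/mL stock in PBS) for 2 h at 37 °C. Formazan dissolved in DMSO and read at 570 nm, with 630 nm background. Inhibition = (1 − test/control) × 100, from test means (N = 3) against controls (N = 6-8). IC50 by nonlinear regression.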

[2] = target: NAD(P)H dehydrogenase [quinone] 1 (Homo sapiens) (UniProt P15559); assay: Induction of recombinant human NQO-1-mediated superoxide generation assessed as two-electron reduction of compound by measuring SOD-inhibitable reduction of cytochrome c per unit enzyme at […] by spectrophotometric analysis (reference value: 0.2 +/- 0.1 micromol/L/min)
[3] = test system: HaCaT; assay: Induction of apoptosis in human HaCaT cells at 5 umol/L after 18 hrs by 7-AAD staining based flow cytometry (reference value: 3 +/- 1%); assay type: functional
[4] = target: T1, NADPH--cytochrome P450 reductase (Homo sapiens, UniProt P16435); assay: Induction of recombinant human CPR-mediated superoxide generation assessed as one-electron reduction of compound by measuring SOD-inhibitable reduction of succinoylated cytochrome c per 2 mU enzyme at […] by spectrophotometric analysis (reference value: 0.2 +/- 0.1 micromol/L/min)
T1 sequence (P16435 whole entry): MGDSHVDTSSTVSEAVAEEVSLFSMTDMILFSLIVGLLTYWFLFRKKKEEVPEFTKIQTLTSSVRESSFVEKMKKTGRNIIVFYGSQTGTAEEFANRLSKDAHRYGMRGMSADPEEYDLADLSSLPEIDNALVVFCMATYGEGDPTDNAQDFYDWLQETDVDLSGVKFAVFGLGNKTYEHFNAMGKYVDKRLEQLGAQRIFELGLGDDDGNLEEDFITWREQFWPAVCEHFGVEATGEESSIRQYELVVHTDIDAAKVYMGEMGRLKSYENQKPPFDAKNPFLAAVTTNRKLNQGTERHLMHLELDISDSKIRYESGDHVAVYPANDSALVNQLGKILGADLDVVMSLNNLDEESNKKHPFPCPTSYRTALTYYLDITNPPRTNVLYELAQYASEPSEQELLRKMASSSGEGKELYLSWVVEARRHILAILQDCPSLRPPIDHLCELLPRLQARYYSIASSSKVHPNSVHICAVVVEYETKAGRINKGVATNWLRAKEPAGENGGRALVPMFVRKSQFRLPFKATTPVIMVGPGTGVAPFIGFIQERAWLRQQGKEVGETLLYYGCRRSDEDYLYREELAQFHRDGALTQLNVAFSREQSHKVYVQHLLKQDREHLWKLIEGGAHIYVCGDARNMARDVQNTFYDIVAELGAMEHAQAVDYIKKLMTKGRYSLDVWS

[5] = test system: HaCaT; assay: Induction of superoxide generation in human HaCaT cells assessed as 2-OH-E+ oxidized product formation by measuring mean fluorescence intensity at 5 umol/L preincubated with 5 umol/L NQO-1 inhibitor dicoumarol for 25 mins followed by compound treatment measured after 18 hrs by flow cytometry (reference value: 407.59 +/- 68.7); assay type: functional
Procedure, shortened: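 HaCaT cells were cultured as for the chronic assay and preincubated 25 min with dicoumarol (5 µmol/L) before test compound was added. DHE was loaded for 30 min in the dark, then cells were trypsinized. 2-OH-E+ fluorescence was read by flow cytometry in FL2 (550–600 nm) on 10 000 live cells, dead cells gated out, as MFI against DMSO control. Triplicate.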

[6] = test system: HaCaT; assay: Induction of apoptosis in human HaCaT cells at 5 umol/L preincubated with 5 umol/L NQO-1 inhibitor dicoumarol for 25 mins followed by compound treatment measured after 18 hrs by 7-AAD staining based flow cytometry (reference value: 4.3 +/- 2.6%); assay type: functional; set-up: scale not given: the % may be the effect or the level left
[7] = test system: HaCaT; assay: Induction of superoxide generation in human HaCaT cells assessed as 2-OH-E+ oxidized product formation by measuring mean fluorescence intensity at 50 umol/L after 30 mins by flow cytometry (reference value: 7.1 +/- 5.2); assay type: functional
[8] = test system: HaCaT; assay: Induction of superoxide generation in human HaCaT cells assessed as 2-OH-E+ oxidized product formation by measuring mean fluorescence intensity at 5 umol/L after 18 hrs by flow cytometry (reference value: 367.5 +/- 80.1); assay type: functional
Procedure, shortened: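 HaCaT keratinocytes grown in DMEM with 10% FBS and penicillin/streptomycin for 24 h at 37 °C, then exposed to test compound (5 µM, 0.1% DMSO final) for 18 h. DHE was added and loaded for 30 min, with shaking for the first 5 min, in the dark. Cells were trypsinized and read by flow cytometry (488 nm excitation, FL2 550–600 nm), 10 000 live cells, dead cells gated out. Read-out is MFI versus DMSO control; triplicate.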

Sequence of NAD(P)H dehydrogenase [quinone] 1 (Homo sapiens) (P15559 whole entry): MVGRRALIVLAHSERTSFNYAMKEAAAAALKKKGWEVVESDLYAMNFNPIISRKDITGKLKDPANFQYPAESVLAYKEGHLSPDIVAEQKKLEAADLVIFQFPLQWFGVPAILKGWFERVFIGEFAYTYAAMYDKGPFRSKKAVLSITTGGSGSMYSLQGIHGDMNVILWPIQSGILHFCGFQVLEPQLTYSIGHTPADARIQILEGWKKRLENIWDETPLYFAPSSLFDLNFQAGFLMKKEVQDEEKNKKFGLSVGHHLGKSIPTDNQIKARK

Row | Structure (SMILES) | IC50 [1] | further results
1 | CCc1noc(-c2cc3c(OC)c4ccccc4cc3s2)n1 | > 30 µM | 
2 | CCC(=O)Nc1cc2c(s1)C(=O)c1ccccc1C2=O | 9.6 µM | 
3 | Cc1nnc(-c2cc3c(s2)C(=O)c2ccccc2C3=O)s1 | 3.7 µM | 
4 | CC(C)C(=O)Nc1cc2c(s1)C(=O)c1ccccc1C2=O | 3.3 µM | 
5 | O=C1c2ccccc2C(=O)c2sc(/C=N/Nc3ccccc3)cc21 | > 30 µM | 
6 | CCc1noc(-c2cc3c(s2)Cc2ccccc2C3=O)n1 | 7.3 µM | 
7 | O=C(O)c1cc2c(s1)C(=O)c1ccccc1C2=O | > 30 µM | 
8 | CCc1noc(-c2ccc3sc4ccccc4c(=O)c3c2)n1 | > 30 µM | 
9 | O=C1c2ccccc2C(=O)c2sccc21 [THIOPHENONAPHTHOQUINONE] |  | Activity [2]: 1.2 µmol/L/min; Activity [3]: 4%; Activity [4]: 1.2 µmol/L/min; Flu intensity [5]: 583.3; Activity [6]: 7.4%; Flu intensity [7]: 10.5; Flu intensity [8]: 552.7
10 | CCc1noc(-c2cc3oc4ccccc4c(=O)c3s2)n1 | > 30 µM | 
11 | O=C1c2ccccc2C(=O)c2sc(-c3nnc(-c4ccccc4)o3)cc21 | > 30 µM | 
12 | O=C1c2ccccc2C(=O)c2sc(-c3nncs3)cc21 | 0.3 µM | 
13 | CCc1noc(-c2cccs2)n1 | > 30 µM | 
14 | O=C(Nc1cc2c(s1)C(=O)c1ccccc1C2=O)c1ccccc1 | 2.3 µM | 
15 | CCc1noc(C=C2c3ccccc3C(=O)c3ccccc32)n1 | 6.5 µM | 
16 | CCc1nnc(-c2cc3c(s2)C(=O)c2ccccc2C3=O)o1 | 0.15 µM | 
17 | CCc1noc(-c2cc3c(s2)C(=O)c2ccccc2C3=O)n1 | 0.36 µM | Activity [2]: 0.5 µmol/L/min; Activity [3]: 39.3%; Activity [4]: 0.9 µmol/L/min; Flu intensity [5]: 558.7; Activity [6]: 6.9%; Flu intensity [7]: 25.2; Flu intensity [8]: 930.1
18 | O=C1c2ccccc2C(=O)c2c([N+](=O)[O-])csc21 | 1.1 µM | 
19 | CCc1nnc(-c2cc3c(s2)C(=O)c2ccccc2C3=O)s1 | > 15 µM | 
20 | CN/N=C/c1cc2c(s1)C(=O)c1ccccc1C2=O | > 30 µM | 
21 | CCc1noc(-c2ccc(C(=O)c3ccccc3)s2)n1 | > 30 µM | 
22 | CCc1noc(-c2cc3ccccc3s2)n1 | > 30 µM | 
23 | CCc1noc(-c2ccc3c(c2)C(=O)C=CC3=O)n1 | 14 µM | 
24 | CCc1noc(-c2cc3c(s2)C(=O)C=CC3=O)n1 | 11 µM | 
25 | CCCCc1nnc(-c2cc3c(s2)C(=O)c2ccccc2C3=O)o1 | 1.9 µM | 
26 | COc1ccc(C(=O)Nc2cc3c(s2)C(=O)c2ccccc2C3=O)cc1 | 1.1 µM | 
27 | CC(=O)c1cc2c(s1)C(=O)c1ccccc1C2=O |  | Activity [2]: 0.8 µmol/L/min; Activity [3]: 4.2%; Activity [4]: 1.2 µmol/L/min; Flu intensity [5]: 434.5; Activity [6]: 3.7%; Flu intensity [7]: 19.2; Flu intensity [8]: 500

Row | Structure (SMILES) | IC50 [1] | further results
28 | Cc1nnc(-c2cc3c(s2)C(=O)c2ccccc2C3=O)o1 | 0.08 µM | 
29 | CCc1noc(-c2ccc3c(=O)c4ccccc4oc3c2)n1 | > 30 µM | 
30 | CCc1noc(-c2cc(C(C)=O)cs2)n1 | > 30 µM | 
31 | CC1=CC(=O)c2ccccc2C1=O [MENADIONE] |  | Activity [2]: 1 µmol/L/min; Activity [3]: 4.8%; Activity [4]: 2.1 µmol/L/min; Flu intensity [5]: 457.2; Activity [6]: 3.1%; Flu intensity [7]: 44; Flu intensity [8]: 431.9
32 | N#Cc1cc2c(s1)C(=O)c1ccccc1C2=O | 0.46 µM | 
33 | CCc1nc(-c2ccc3c(c2)C(=O)c2ccccc2C3=O)no1 | > 30 µM | 
34 | CCc1noc(-c2ccc3c(c2)C(=O)c2ccccc2C3=O)n1 | > 30 µM | 
35 | COC(=O)c1cc2c(s1)C(=O)c1ccccc1C2=O | 0.71 µM | 
36 | CC(=O)/C=C/c1cc2c(s1)C(=O)c1ccccc1C2=O | > 30 µM | 
37 | CCc1noc(-c2cc3c(OC)ccc(OC)c3s2)n1 | > 30 µM | 
38 | O=Cc1cc2c(s1)C(=O)c1ccccc1C2=O | 1.2 µM | 
39 | CCc1noc(-c2cc3cc4ccccc4cc3s2)n1 | > 30 µM | 
40 | Cc1cc2c(s1)C(=O)c1ccccc1C2=O | 5.2 µM | Activity [2]: 0.3 µmol/L/min; Activity [3]: 4.3%; Activity [4]: 1.1 µmol/L/min; Flu intensity [5]: 633.5; Activity [6]: 4.3%; Flu intensity [7]: 11.5; Flu intensity [8]: 517
41 | O=C1c2ccccc2C(=O)c2sc(-c3nnn[nH]3)cc21 | > 30 µM | 
42 | CCc1nc(-c2cc3c(s2)C(=O)c2ccccc2C3=O)no1 | 0.58 µM | 
43 | O=C(/C=C/c1cc2c(s1)C(=O)c1ccccc1C2=O)c1ccccc1 | > 30 µM | 
44 | O=C1c2ccccc2C(=O)c2sc([N+](=O)[O-])cc21 | 1.8 µM | Activity [2]: 4.6 µmol/L/min; Activity [3]: 5.6%; Activity [4]: 2 µmol/L/min; Flu intensity [5]: 1022; Activity [6]: 3.4%; Flu intensity [7]: 138; Flu intensity [8]: 973.8
45 | CCc1noc(C2=CC(=O)c3ccccc3C2=O)n1 | > 30 µM | 
46 | CCc1noc(-c2ccc(C(C)=O)cc2)n1 | > 30 µM | 
47 | NNC(=O)c1cc2c(s1)C(=O)c1ccccc1C2=O | 1.7 µM | 
48 | CCc1noc(-c2cc3c(OC)c4ccccc4c(OC)c3s2)n1 | 6.7 µM | 
49 | CCc1noc(-c2ccc3ccccc3c2)n1 | > 30 µM | 
50 | CCc1noc(-c2ccccc2)n1 | > 30 µM | 
51 | Nc1cc2c(s1)C(=O)c1ccccc1C2=O | > 30 µM | Activity [2]: 0.8 µmol/L/min; Activity [3]: 5.6%; Activity [4]: 1.1 µmol/L/min; Flu intensity [5]: 502.3; Activity [6]: 3.2%; Flu intensity [7]: 76.7; Flu intensity [8]: 518
52 | O=C1c2ccccc2C(=O)c2sc(-c3nnco3)cc21 | 0.22 µM | 
53 | CCCC(=O)Nc1cc2c(s1)C(=O)c1ccccc1C2=O | 5.7 µM | 
